Laboratory results from ChEMBL document CHEMBL1156750 (Bioorg Med Chem Lett, 2009).

Columns and labels:
Plasma = test: Anticoagulant activity in human plasma assessed as concentration required to double the prothrombin based clotting time after 30 seconds; type: functional
Procedure, shortened: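 Human plasma prothrombin-based clotting time; value is the inhibitor concentration that doubles the clotting time, averaged from two independent determinations.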

Coagulation factor X = Coagulation factor X (Homo sapiens, UniProt P00742)
Sequence of Coagulation factor X (P00742 41-179 limits assumed): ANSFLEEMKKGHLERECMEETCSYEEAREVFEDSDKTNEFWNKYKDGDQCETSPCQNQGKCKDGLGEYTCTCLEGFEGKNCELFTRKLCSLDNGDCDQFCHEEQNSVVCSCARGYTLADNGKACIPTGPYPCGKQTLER
Sequence of Coagulation factor X (P00742 235-488 limits assumed): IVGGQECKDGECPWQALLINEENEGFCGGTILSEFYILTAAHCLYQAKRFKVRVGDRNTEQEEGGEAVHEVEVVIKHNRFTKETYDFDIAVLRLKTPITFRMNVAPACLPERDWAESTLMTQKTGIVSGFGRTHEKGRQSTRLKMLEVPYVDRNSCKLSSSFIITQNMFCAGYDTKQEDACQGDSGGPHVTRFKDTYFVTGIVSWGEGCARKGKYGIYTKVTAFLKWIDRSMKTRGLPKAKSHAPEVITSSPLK

Cytochrome P450 3A4 = Cytochrome P450 3A4 (Homo sapiens, UniProt P08684); test: Inhibition of CYP3A4 using BFC as a substrate; type: ADME
Sequence of Cytochrome P450 3A4 (P08684 whole entry): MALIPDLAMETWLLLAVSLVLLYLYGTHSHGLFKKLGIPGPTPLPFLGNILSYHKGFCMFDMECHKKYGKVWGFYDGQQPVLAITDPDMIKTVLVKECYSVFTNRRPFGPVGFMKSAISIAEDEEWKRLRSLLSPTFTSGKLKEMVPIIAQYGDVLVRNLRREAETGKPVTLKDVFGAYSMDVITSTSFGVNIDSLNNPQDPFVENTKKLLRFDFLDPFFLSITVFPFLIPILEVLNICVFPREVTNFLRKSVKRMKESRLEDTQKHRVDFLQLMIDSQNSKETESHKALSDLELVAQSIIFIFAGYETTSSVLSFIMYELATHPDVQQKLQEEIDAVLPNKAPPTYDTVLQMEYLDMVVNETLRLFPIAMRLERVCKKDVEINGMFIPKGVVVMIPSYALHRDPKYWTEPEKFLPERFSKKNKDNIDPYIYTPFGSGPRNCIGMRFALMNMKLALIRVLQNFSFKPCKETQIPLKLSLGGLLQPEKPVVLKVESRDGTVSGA

Cytochrome P450 2C19 = Cytochrome P450 2C19 (Homo sapiens, UniProt P33261); test: Inhibition of CYP2C19; type: ADME
Sequence of Cytochrome P450 2C19 (P33261 whole entry): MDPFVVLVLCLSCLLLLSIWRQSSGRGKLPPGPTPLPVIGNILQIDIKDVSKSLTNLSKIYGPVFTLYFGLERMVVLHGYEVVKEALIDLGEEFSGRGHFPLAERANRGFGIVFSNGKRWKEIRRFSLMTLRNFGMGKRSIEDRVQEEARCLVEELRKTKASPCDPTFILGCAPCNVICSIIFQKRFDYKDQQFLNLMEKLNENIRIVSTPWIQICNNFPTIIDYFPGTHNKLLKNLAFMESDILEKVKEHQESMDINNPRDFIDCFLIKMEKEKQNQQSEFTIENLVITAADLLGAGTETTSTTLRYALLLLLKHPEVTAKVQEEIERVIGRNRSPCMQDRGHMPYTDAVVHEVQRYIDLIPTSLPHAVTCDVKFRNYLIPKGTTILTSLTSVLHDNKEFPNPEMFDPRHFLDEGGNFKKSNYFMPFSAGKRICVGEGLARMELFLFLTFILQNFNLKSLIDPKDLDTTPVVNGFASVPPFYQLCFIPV

Cytochrome P450 2C9 = Cytochrome P450 2C9 (Homo sapiens, UniProt P11712); test: Inhibition of CYP2C9; type: ADME
Sequence of Cytochrome P450 2C9 (P11712 whole entry): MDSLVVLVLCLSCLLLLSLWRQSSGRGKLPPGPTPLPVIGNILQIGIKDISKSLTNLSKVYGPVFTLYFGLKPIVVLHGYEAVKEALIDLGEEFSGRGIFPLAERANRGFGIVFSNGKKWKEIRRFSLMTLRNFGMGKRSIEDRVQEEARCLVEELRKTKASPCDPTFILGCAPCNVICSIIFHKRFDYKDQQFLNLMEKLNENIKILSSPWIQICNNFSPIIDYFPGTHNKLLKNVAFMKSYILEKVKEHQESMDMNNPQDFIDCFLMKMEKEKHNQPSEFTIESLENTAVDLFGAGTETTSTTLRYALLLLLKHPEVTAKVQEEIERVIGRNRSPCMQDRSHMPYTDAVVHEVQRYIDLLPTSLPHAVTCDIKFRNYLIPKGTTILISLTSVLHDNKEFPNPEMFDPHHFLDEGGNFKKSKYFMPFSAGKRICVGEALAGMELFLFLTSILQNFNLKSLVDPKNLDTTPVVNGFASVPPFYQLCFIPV

Rattus norvegicus [1] = test: Ex vivo anticoagulant activity in Sprague-Dawley rat assessed as prolongation of prothrombin time at 30mg/kg, id after 120 mins; type: functional
Procedure, shortened: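 Anesthetized rats dosed intraduodenally at 30 mg/kg in 10% ethanol/90% PEG300, then a saline flush. Arterial blood drawn into 3.8% Na-citrate (1/10, v/v) before dosing and at 30, 60, 90 and 120 min. Ex vivo prothrombin time measured on a micro coagulation analyzer using Thromboplastin-C reagent.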

Rattus norvegicus [2] = test: Anticoagulant activity against Sprague-Dawley rat arterial thrombosis model induced by topical application of Fecl2; type: functional
Procedure, shortened: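 Rat carotid artery thrombosis: vehicle (PEG-400) or compound given by 1 mL/kg gavage at 0 min (5, 10, 15, 30 mg/kg; n = 5, 6, 6, 4; vehicle n = 8), with aspirin 10 mg/kg iv 15 min before FeCl2. Rats anesthetized at 30 min. 50% FeCl2 applied topically at 60 min for 10 min. Thrombus weight taken 1 h later. ANOVA with Dunnett's test.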

| SMILES | Activity (Plasma) [µM] | IC50 (Coagulation factor X) [µM] | also measured |
| --- | --- | --- | --- |
| CCOC(=O)/N=C(\Nc1ccc2oc(C)cc2c1)N[C@H]1CCCCN(CC(=O)N2CCCC2)C1=O | 34 |  |  |
| COC(=O)c1ccc(C(=O)/N=C(\Nc2ccc3oc(C)cc3c2)N[C@H]2CCCCN(CC(=O)N3CCCC3)C2=O)cc1 | 18 |  |  |
| Cc1cc2cc(N/C(=N\C(=O)c3cccc(C(=O)N(C)C)c3)N[C@H]3CCCCN(CC(=O)N4CCCC4)C3=O)ccc2o1 | 8 | 0.01 |  |
| Cc1cc2cc(N/C(=N\C(=O)c3ccncc3)N[C@H]3CCCCN(CC(=O)N4CCCC4)C3=O)ccc2o1 | 16 |  |  |
| Cc1cc2cc(/N=C(/NC(=O)c3cccnc3)N[C@H]3CCCCN(CC(=O)N4CCCC4)C3=O)ccc2o1 | 7 |  | IC50 (Cytochrome P450 3A4): 0.3 µM; IC50 (Cytochrome P450 2C19): 8 µM; IC50 (Cytochrome P450 2C9): 10 µM; fold change (FC) (Rattus norvegicus [1]): >=3.2 |
| Cc1cc2cc(N/C(=N\C(=O)N(C)C)N[C@H]3CCCCN(CC(=O)N4CCCC4)C3=O)ccc2o1 | 55 |  |  |
| Cc1cc2cc(N/C(=N\C(=O)c3ccc(C(=O)O)nc3)N[C@H]3CCCCN(CC(=O)N4CCCC4)C3=O)ccc2o1 | 6.8 |  | IC50 (Cytochrome P450 3A4): 87 µM; IC50 (Cytochrome P450 2C19): 47 µM; IC50 (Cytochrome P450 2C9): 122 µM |
| CNC(=O)c1ccc(C(=O)/N=C(\Nc2ccc3oc(C)cc3c2)N[C@H]2CCCCN(CC(=O)N3CCCC3)C2=O)cn1 | 3 |  | IC50 (Cytochrome P450 3A4): 18 µM; IC50 (Cytochrome P450 2C19): 12 µM; IC50 (Cytochrome P450 2C9): 24 µM |
| Cc1cc2cc(N/C(=N\C(=O)c3ccccc3)N[C@H]3CCCCN(CC(=O)N4CCCC4)C3=O)ccc2o1 | 48 |  |  |
| Cc1cc2cc(N/C(=N/[N+](=O)[O-])N[C@H]3CCCCN(CC(=O)N4CCCC4)C3=O)ccc2o1 | >50 | 0.025 |  |
| Cc1cc2cc(N/C(=N\C(=O)c3cnccn3)N[C@H]3CCCCN(CC(=O)N4CCCC4)C3=O)ccc2o1 | 18 |  |  |
| Cc1cc2cc(N/C(=N\C(=O)c3cnn(C)c3)N[C@H]3CCCCN(CC(=O)N4CCCC4)C3=O)ccc2o1 | 11 |  |  |
| Cc1cc2cc(N/C(=N\C(=O)c3ccc(C(N)=O)cc3)N[C@H]3CCCCN(CC(=O)N4CCCC4)C3=O)ccc2o1 | 5 | 0.003 | fold change (FC) (Rattus norvegicus [2]): >=3.6 |
| Cc1cc2cc(N/C(=N\C(=O)c3ccoc3)N[C@H]3CCCCN(CC(=O)N4CCCC4)C3=O)ccc2o1 | 33 |  |  |
| Cc1cc2cc(N/C(=N\C(=O)c3nnn(C)n3)N[C@H]3CCCCN(CC(=O)N4CCCC4)C3=O)ccc2o1 | 28 |  |  |
| Cc1cc2cc(N/C(=N\C(=O)c3ccc(C(N)=O)nc3)N[C@H]3CCCCN(CC(=O)N4CCCC4)C3=O)ccc2o1 | 5.7 |  | IC50 (Cytochrome P450 3A4): 18 µM; IC50 (Cytochrome P450 2C19): 13 µM; IC50 (Cytochrome P450 2C9): 22 µM |
| Cc1cc2cc(N/C(=N\C(=O)c3ccc(C(=O)O)cc3)N[C@H]3CCCCN(CC(=O)N4CCCC4)C3=O)ccc2o1 | 5 |  |  |

| SMILES | Activity (Plasma) [µM] | IC50 (Coagulation factor X) [µM] | also measured |
| --- | --- | --- | --- |
| Cc1cc2cc(N/C(=N\C(=O)c3ccc(C(=O)N(C)C)cc3)N[C@H]3CCCCN(CC(=O)N4CCCC4)C3=O)ccc2o1 | 4 | 0.003 | fold change (FC) (Rattus norvegicus [2]): >=3.6 |
| Cc1cc2cc(N/C(=N\C(=O)c3ccc[n+]([O-])c3)N[C@H]3CCCCN(CC(=O)N4CCCC4)C3=O)ccc2o1 | 3 | 0.01 | IC50 (Cytochrome P450 3A4): 0.9 µM; IC50 (Cytochrome P450 2C19): 128 µM; IC50 (Cytochrome P450 2C9): 122 µM |
| Cc1cc2cc(N/C(=N\C(=O)c3ccsc3)N[C@H]3CCCCN(CC(=O)N4CCCC4)C3=O)ccc2o1 | 19 |  |  |
| Cc1cc2cc(N/C(=N\C(=O)c3cncc(C(N)=O)c3)N[C@H]3CCCCN(CC(=O)N4CCCC4)C3=O)ccc2o1 | 7 |  | IC50 (Cytochrome P450 3A4): 0.4 µM; IC50 (Cytochrome P450 2C19): 37 µM; IC50 (Cytochrome P450 2C9): 10 µM |
| Cc1cc2cc(/N=C(/NC#N)N[C@H]3CCCCN(CC(=O)N4CCCC4)C3=O)ccc2o1 | 32 |  | fold change (FC) (Rattus norvegicus [2]): ≥ 1.8; fold change (FC) (Rattus norvegicus [1]): >=1.8 |
| Cc1ccc(C(=O)/N=C(\Nc2ccc3oc(C)cc3c2)N[C@H]2CCCCN(CC(=O)N3CCCC3)C2=O)cn1 | 12 |  | IC50 (Cytochrome P450 3A4): 7 µM; IC50 (Cytochrome P450 2C19): 27 µM; IC50 (Cytochrome P450 2C9): 9 µM |
| Cc1cc2cc(N/C(=N\C(=O)c3cccc(C(N)=O)c3)N[C@H]3CCCCN(CC(=O)N4CCCC4)C3=O)ccc2o1 | 7 | 0.018 |  |
| COC(=O)c1cccc(C(=O)/N=C(\Nc2ccc3oc(C)cc3c2)N[C@H]2CCCCN(CC(=O)N3CCCC3)C2=O)c1 | 41 | 0.005 |  |
| CC(=O)/N=C(\Nc1ccc2oc(C)cc2c1)N[C@H]1CCCCN(CC(=O)N2CCCC2)C1=O | 70 |  |  |
| Cc1cc2cc(N/C(=N\C(=O)c3ccc(Cl)nc3)N[C@H]3CCCCN(CC(=O)N4CCCC4)C3=O)ccc2o1 | 14 |  | IC50 (Cytochrome P450 3A4): 8 µM; IC50 (Cytochrome P450 2C19): 22 µM; IC50 (Cytochrome P450 2C9): 12 µM |
| COC(=O)c1ccc(C(=O)/N=C(\Nc2ccc3oc(C)cc3c2)N[C@H]2CCCCN(CC(=O)N3CCCC3)C2=O)nc1 | 16 |  |  |
| Cc1cc2cc(N/C(=N\S(N)(=O)=O)N[C@H]3CCCCN(CC(=O)N4CCCC4)C3=O)ccc2o1 | >50 | 0.012 |  |
| Cc1cc2cc(N/C(=N\C(N)=O)N[C@H]3CCCCN(CC(=O)N4CCCC4)C3=O)ccc2o1 | 60 |  |  |
| Cc1cc2cc(N/C(=N\C(=O)c3cccc(Cl)c3)N[C@H]3CCCCN(CC(=O)N4CCCC4)C3=O)ccc2o1 | >50 |  |  |
| Cc1cc2cc(N/C(=N\S(C)(=O)=O)N[C@H]3CCCCN(CC(=O)N4CCCC4)C3=O)ccc2o1 | 60 | 0.01 |  |
| Cc1cc2cc(N/C(=N\S(=O)(=O)c3ccccc3)N[C@H]3CCCCN(CC(=O)N4CCCC4)C3=O)ccc2o1 | >50 | 0.024 |  |
